# Assay outcomes as filed in PubChem BioAssay.
# Sampled rows, rich in hits. Any-hit rate of the full collection: about 2.6%.
# HIV Env fusion – inhibitors of HIV Env-mediated cell fusion; HeLa-JRFL Env/CEM21 cell fusion, luciferase; inhibition, % at 12.3 µM; actives 1.1% (n = 360,000);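 active = mean replicate inhibition score of at least 50 and every replicate individually at or above 50; inconclusive = only one of the two criteria met; inactive = mean below 50 and not all replicates reaching 50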;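 also: 0% = plate neutral controls and 100% = maraviroc near 300 nM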
# miR122 inh – blocks miR-122 activity in Huh7 sensor cells; Huh7 miR-122 Renilla luciferase sensor, 48 h; neutral wells = 0, positive control = 100; activation (reporter increase), % at 12.5 µM; actives 0.3% (n = 340,000);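 active = mean replicate activation score at least 90 and every replicate individually at or above 90; inconclusive = only one of the two criteria met; inactive = neither criterion met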;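 also: higher luciferase means less miR-122 activity so hits act as miR-122 inhibitors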
# FN deposition inh – fibronectin deposition inhibition. inhibition, % at 12.6 µM. actives 0.086% (n = 350,000). AH1F fibroblasts, Alexa488-fibronectin deposition fluorescence, overnight;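 active = mean inhibition across replicates of 30% or more, regardless of how many single replicates reach that level; inconclusive = mean under 30% yet at least half of replicates reach 30%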;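 also: positive control wells lacked labelled fibronectin entirely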
#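 Assay system: AH1F fibroblasts assembling fluorescent fibronectin matrix; Amount: 10000 AH1F cells per well; Buffer or medium: DMEM, 2% serum; Probe or stimulus: Alexa488-fibronectin, 24 nM final in well; Doses: single compound dose, delivered by pin transfer; Incubation: 1 h adhesion, overnight exposure; Measured by: fluorescence 485/525 nm; Read-out: fibronectin deposition inhibition.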
# Vif imaging – blocks HIV Vif function; HEK293T cells, Vif self-association by quenched fluorescence, imaging, 24 h; inhibition, % at 7.49 µM; actives 0.35% (n = 340,000); in the data active = inhibition above about 50%, passing the limit was not always enough; inconclusive = no clear call, values can overlap the other calls; inactive = below about 31%
# S100A4 inh HTS – S100A4-myosin IIA interaction inhibition | P26447 | S100A4/TAMRA-MyoIIA peptide fluorescence polarization | inhibition, % at 10.7 µM | actives 0.14% (n = 360,000);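 active = mean inhibition of at least 70% across replicates, with every replicate also reaching that level; inconclusive = mean inhibition reaches 70% but some replicates fall short; inactive = mean inhibition below 70%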
# Target sequence (P26447 whole entry, looked up): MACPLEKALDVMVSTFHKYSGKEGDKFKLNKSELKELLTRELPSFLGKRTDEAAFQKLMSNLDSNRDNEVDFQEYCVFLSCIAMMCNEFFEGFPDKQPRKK
#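 Material: S100A4 monomer protein / Buffer or medium: 50 mM HEPES pH 7.2, 10 mM CaCl2, 100 mM KCl / Times: 5 min incubation before reading / Benchmarks: neutral control DMSO, positive control TFP / Reagent: labelled myosin peptide probe, 5 nM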
# Ecoli rRNA inh – inhibits bacterial ribosomal RNA function over humanized ribosomes; E. coli WT GFP vs humanized-ribosome RFP mutants, fluorescence, 24 h; stronger effect = lower value; DMSO median 0, no signal -100; GFP signal change (wild-type ribosome), % (test concentration not listed); actives 1.6% (n = 350,000);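 active = significant combined selectivity score with lowered wild-type GFP, culture density cut under 30%, mutant RFP and density less affected; inactive = any of these conditions unmet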
# AID977621 – growth inhibition of wild-type GFP E. coli, dose response, H69 mutant RFP, cherry-pick; shares compounds with Ecoli rRNA inh; E. coli wild-type GFP strain growth, fluorescence, 24 h; activity change, negative = inhibition at 50 µM; 1,900 tested, under 10 active; AID 977621;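 active = Wild-type ribosome reporter drop at least double the humanized mutant ribosome reporter drop, growth loss under a set limit; inconclusive = no clear call, values can overlap the other calls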;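 also: wild-type GFP and H69 mutant RFP strains grown together 50/50 in each well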
# AID977628 – E. coli growth inhibition, wild-type GFP versus h24 humanized RFP strain, dose response, h24 mutant RFP vs wild-type GFP, cherry-pick | E. coli WT GFP strain growth, fluorescence, 24 h | shares compounds with Ecoli rRNA inh | 1,900 tested, under 10 active | activity change, negative = inhibition at 50 µM;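 active = compound lowering the normal-ribosome reporter at least twice as much as the humanized-ribosome reporter, growth loss under a set limit; inconclusive = no clear call, values can overlap the other calls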;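 also: wild-type GFP and h24 humanized RFP strains co-cultured 1 to 1 per well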
# Numbers without * were called inactive; ? = inconclusive; / = not tested or not shown; [ ] = dose if it differs, or a comment.
SMILES,HIV Env fusion,miR122 inh,FN deposition inh,Vif imaging,S100A4 inh HTS,Ecoli rRNA inh,AID977621,AID977628
C[C@@H]1CN([C@@H](C)CO)S(=O)(=O)c2ccc(-c3ccncc3)cc2O[C@H]1CN(C)C(=O)c1ccc2c(c1)OCO2,11.0[16.7 µM],3.3[16.7 µM],/,/,-10.8,-0.2,/,/
CCCCn1c(=O)[nH]c(=O)c2c1nc(-c1ccccc1F)n2Cc1ccccc1,4.8,/,2.9,-2.9,-6.9,-25.9*,-6.63,?
O=C(O)c1cccc2c1-c1ccc([N+](=O)[O-])cc1C2=O,-56.8,/,/,9.1,-1.8,-18.8*,-22.2,-7.97
O=C(O)CCn1c(SCc2cccc3ccccc23)nc2ccccc21,5.9,6.0,/,-4.0,-21.8,-15.8*,-10.9,?
Cc1cccc(S(=O)(=O)Nc2ccc(-c3cn4ccccc4n3)cc2)c1,/,13.7,-6.7,7.6,-4.1,-32.5*,?,/
Nc1[nH]c(C(=O)c2ccccc2)c(-c2ccc3c(c2)OCO3)c1C(=O)NCCc1c[nH]c2ccccc12,-5.5,/,-13.5,/,2.9,-14.8*,?,/
CC(=O)N1[C@@H](CO)[C@@H]2c3ccccc3N(S(=O)(=O)c3ccc(F)cc3)C[C@@H]21,/,-14.3[16.7 µM],/,/,/,-0.9,/,/
C[C@@H]1CCCCO[C@@H](CN(C)Cc2ccc(C(F)(F)F)cc2)[C@H](C)CN([C@H](C)CO)C(=O)c2cc(NC(=O)Cc3ccccc3)ccc2O1,22.6[16.7 µM],-9.8[16.7 µM],/,/,-29.4,0.0,/,/
CCC(=O)N1[C@H](CO)[C@H](c2ccc(-c3ccc(F)cc3)cc2)C12CN(C(C)=O)C2,/,/,/,/,9.8,-0.5,/,/
CNC[C@H]1Oc2ccc(NC(C)=O)cc2CC(=O)N(C)C[C@@H]1C,/,/,/,/,/,1.3,/,/
O=C(C1CC1)N1[C@H](CO)[C@@H](c2ccccc2)C12CN(CCC(F)(F)F)C2,/,/,-3.6,/,2.8,4.0,/,/
CN1CCN(Cc2nc3ccccc3c(=O)n2Cc2nc(-c3ccc([N+](=O)[O-])cc3)cs2)CC1,-1.5,/,7.1,-6.7,/,/,/,/
O=C(NCc1ccc2c(c1)OCO2)C1CCCN1S(=O)(=O)c1ccc(Cl)cc1 (stereo not given),1.3,/,-0.2,-4.0,0.1,-19.0*,-24.2,/
Cc1cccc(CN2C(=O)c3ccccc3Sc3ccc(C(=O)NCCN4CCOCC4)cc32)c1,0.5,-5.2,7.4,-4.5,-0.7,-47.4*,-21.6,/
C=C(C)Cn1c(CCn2c3ccccc3c3ccccc32)n[nH]c1=S,19.0,/,4.3,-1.6,-2.2,/,/,/
CC(C)Nc1nnc(SCC(=O)Nc2sccc2C#N)s1,-6.7,1.6,-2.2,-6.3,-3.0,-25.4*,/,?
COc1cc(OC)c2c(-c3cccc(-c4cccc(C)c4)c3)cc(=O)oc2c1,24.0,5.5,/,-2.5,2.6,25.1,/,/
COc1cccc(NC(=O)COC(=O)Cc2ccccc2[N+](=O)[O-])c1,-5.4,-4.3,-7.7,-5.6,-7.0,-17.1*,/,?
Cc1cc(C(=O)OCC(=O)Nc2cccc(S(N)(=O)=O)c2)c2ccccc2n1,-1.8,-2.2,5.1,-4.7,-16.6,-20.2*,-6.54,/
O=S(=O)(NOCc1ccc(Cl)cc1)c1ccc(Cl)cc1,4.1,12.9,1.9,8.3,-10.2,-39.1*,6.8,-2.72
C[C@@H]1CN([C@@H](C)CO)C(=O)c2cc(NS(=O)(=O)c3ccc(F)cc3)ccc2O[C@@H](C)CCCCO[C@@H]1CN(C)Cc1ccc(C(=O)O)cc1,-8.5[16.7 µM],2.8[16.7 µM],/,/,13.5,-3.2,/,/
O=C(C[C@@H]1C[C@H]2c3cc(NC(=O)c4ccc5c(c4)OCO5)ccc3O[C@H]2[C@H](CO)O1)NCc1cccnc1,-5.8[16.7 µM],6.2[16.7 µM],/,/,36.8,-1.2,/,/
CCN(CC(=O)Nc1cccc(C#N)c1)CC(=O)Nc1cccc(OC)c1,2.0,3.6,1.4,-8.5,0.8,-22.5*,-3.5,/
O=C(C[C@@H]1C=C[C@H](NC(=O)C2CC2)[C@@H](CO)O1)Nc1nccs1,4.0[16.7 µM],/,3.9,/,-4.6,1.4,/,/
